Assay results of several laboratories.
pEC50, pIC50: −log10 of the molar value.

Compound | tested on | test | test system | setting | quantity | result
O=C1CC[C@H](N2Cc3cc(N4CCN(CC5CCN(c6ccc([C@@H]7c8ccc(O)cc8CC[C@@H]7c7ccccc7)cc6)CC5)CC4)ccc3C2=O)C(=O)N1 | T47D | cell growth or viability, ATP luminescence |  | 5 days | GI50 | 0.0045 µM
COc1cc(C#CC(=O)C(C)C)ccc1O | Pseudomonas aeruginosa | microbial growth, absorbance |  | 10 µM, 24 h | activity vs control | 94%
CN(C)c1cc(NC(=O)Cc2cccnn2)c(O)c2c1C[C@H]1C[C@H]3[C@H](N(C)C)C(O)=C(C(N)=O)C(=O)[C@@]3(O)C(O)=C1C2=O | Mycobacteroides abscessus | microbial growth, resazurin | ATCC19977 |  | IC50 | 1.67 µg/mL
C=C(F)C(=O)N1CCN(c2nc(OC[C@@H]3CCCN3C)nc3c2CCN(c2cccc4cccc(Cl)c24)C3)C[C@@H]1CC#N | SW837 | cell growth or viability, ATP luminescence |  | 3D culture | pIC50 | 8.24
CN(C)c1cc(NC(=O)Cc2ccn(C)n2)c(O)c2c1C[C@H]1C[C@H]3[C@H](N(C)C)C(O)=C(C(N)=O)C(=O)[C@@]3(O)C(O)=C1C2=O | Mycobacteroides abscessus | microbial growth, resazurin | ATCC19977 |  | IC50 | 0.86 µg/mL
O=C(O)CO/N=c1\cc2n(-c3ccc(Cl)cc3)c3ccccc3nc-2cc1Nc1ccc(Cl)cc1 | Mycobacteroides abscessus | microbial growth |  | clinical isolate | MIC | > 30 µM
CN(C)c1cc(CNCC(C)(C)C)c(O)c2c1C[C@H]1C[C@H]3[C@H](N(C)C)C(O)=C(C(N)=O)C(=O)[C@@]3(O)C(O)=C1C2=O | Mycobacteroides abscessus | microbial growth, resazurin | ATCC19977 |  | IC50 | < 1 µg/mL
COc1cc(C#CC(=O)c2ccccc2OC)ccc1O | Pseudomonas aeruginosa | microbial growth, absorbance |  | 10 µM, 24 h | activity vs control | 91%
Clc1ccc(Nc2cc3nc4ccccc4n(-c4ccc(Cl)cc4)c-3c/c2=N\OCc2ccccc2)cc1 | Mycobacteroides abscessus | microbial growth |  | clinical isolate | MIC | > 30 µM
CN(C)c1cc(NC(=O)Cc2ccncn2)c(O)c2c1C[C@H]1C[C@H]3[C@H](N(C)C)C(O)=C(C(N)=O)C(=O)[C@@]3(O)C(O)=C1C2=O | Mycobacteroides abscessus | microbial growth, resazurin | ATCC19977 |  | IC50 | 0.59 µg/mL
CO/N=c1\cc2n(-c3ccc(Cl)cc3)c3ccccc3nc-2cc1Nc1ccc(Cl)cc1 | Mycobacteroides abscessus | microbial growth |  | clinical isolate | MIC | > 30 µM
C=CC(=O)NC1CCN(c2ncc3ncnc(Nc4ccc(Oc5ccc6c(c5)ncn6C)c(C)c4)c3n2)CC1 | SW837 | cell growth or viability |  |  | pEC50 | 1.67
Cc1cccc(C(=O)C#Cc2ccc(F)c(F)c2)c1 | Pseudomonas aeruginosa | microbial growth, absorbance |  | 100 µM, 24 h | activity vs control | 100%
O=C(NO)c1ccc(CNc2nc3cccc(-c4ccc5c(c4)OCO5)n3n2)cc1 | T47D | cell growth or viability, SRB |  |  | GI50 | 0.43 µM
O=C(C#Cc1ccc(F)c(F)c1)c1ccc(Cl)cc1 | Pseudomonas aeruginosa | microbial growth, absorbance |  | 100 µM, 24 h | activity vs control | 96%
CN(C)c1cc(NC(=O)Cc2cncnc2)c(O)c2c1C[C@H]1C[C@H]3[C@H](N(C)C)C(O)=C(C(N)=O)C(=O)[C@@]3(O)C(O)=C1C2=O | Mycobacteroides abscessus | microbial growth, resazurin | ATCC19977 |  | IC50 | 0.74 µg/mL
COc1cc(C#CC(=O)c2cccc(Cl)c2)ccc1O | Pseudomonas aeruginosa | microbial growth, absorbance |  | 10 µM, 24 h | activity vs control | 102%
C[C@H](NC(=O)CO/N=c1\cc2n(-c3ccc(Cl)cc3)c3ccccc3nc-2cc1Nc1ccc(Cl)cc1)C(=O)OC(C)(C)C | Mycobacteroides abscessus | microbial growth |  | clinical isolate | MIC | > 30 µM
O=C(C#Cc1ccc(F)c(F)c1)c1ccccc1 | Pseudomonas aeruginosa | microbial growth, absorbance |  | 10 µM, 24 h | activity vs control | 94%
CN(C)c1cc(NC(=O)Cc2cscn2)c(O)c2c1C[C@H]1C[C@H]3[C@H](N(C)C)C(O)=C(C(N)=O)C(=O)[C@@]3(O)C(O)=C1C2=O | Mycobacteroides abscessus | microbial growth, resazurin | ATCC19977 |  | IC50 | 0.23 µg/mL
COc1ccccc1C(=O)C#Cc1ccc(F)c(F)c1 | Pseudomonas aeruginosa | microbial growth, absorbance |  | 100 µM, 24 h | activity vs control | 83%
C[C@H](NC(=O)CO/N=c1\cc2n(-c3ccc(Cl)cc3)c3ccccc3nc-2cc1Nc1ccc(Cl)cc1)C(=O)O | Mycobacteroides abscessus | microbial growth |  | clinical isolate | MIC | > 30 µM
